Measured values published in ChEMBL document CHEMBL3632567, “Selective Allosteric Antagonists for the G Protein-Coupled Receptor GPRC6A Based on the 2-Phenylindole Privileged Structure Scaffold” (J Med Chem, 2015).

What was measured:
[1] = target: T1, G-protein coupled receptor family C group 6 member A (Mus musculus, UniProt Q8K4Z6); experiment: Antagonist activity at mouse GPRC6A receptor expressed in HEK293 cells assessed as inhibition of L-ornithine-induced inositol monophosphate accumulation after 1 hr by FRET assay; type: functional, cell-based
T1 sequence (Q8K4Z6 whole entry): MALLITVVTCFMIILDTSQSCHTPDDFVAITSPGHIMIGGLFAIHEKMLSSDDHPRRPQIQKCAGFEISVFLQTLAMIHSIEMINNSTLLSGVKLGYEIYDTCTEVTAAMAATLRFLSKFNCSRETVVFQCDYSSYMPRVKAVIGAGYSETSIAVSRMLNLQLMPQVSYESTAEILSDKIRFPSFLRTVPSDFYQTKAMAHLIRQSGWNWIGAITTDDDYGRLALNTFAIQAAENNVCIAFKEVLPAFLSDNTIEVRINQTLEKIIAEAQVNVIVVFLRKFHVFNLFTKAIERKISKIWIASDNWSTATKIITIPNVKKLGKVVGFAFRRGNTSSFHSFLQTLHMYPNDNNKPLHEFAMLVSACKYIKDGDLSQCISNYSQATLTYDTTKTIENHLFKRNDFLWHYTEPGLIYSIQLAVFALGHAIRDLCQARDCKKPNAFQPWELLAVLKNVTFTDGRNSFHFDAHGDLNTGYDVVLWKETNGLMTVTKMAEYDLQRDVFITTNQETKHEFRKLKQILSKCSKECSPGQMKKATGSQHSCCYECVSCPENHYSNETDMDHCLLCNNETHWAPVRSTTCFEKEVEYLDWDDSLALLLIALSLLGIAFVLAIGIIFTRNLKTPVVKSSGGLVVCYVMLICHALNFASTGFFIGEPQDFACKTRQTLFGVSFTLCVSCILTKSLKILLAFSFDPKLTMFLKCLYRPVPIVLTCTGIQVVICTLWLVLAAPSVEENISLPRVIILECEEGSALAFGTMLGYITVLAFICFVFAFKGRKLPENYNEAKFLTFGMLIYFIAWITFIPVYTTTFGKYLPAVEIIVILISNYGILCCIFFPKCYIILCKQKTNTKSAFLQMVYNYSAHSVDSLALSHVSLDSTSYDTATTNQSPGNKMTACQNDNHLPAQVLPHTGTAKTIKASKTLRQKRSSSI
Method in brief: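 HEK-293T cells transiently co-transfected (Lipofectamine 2000, 48 h before assay) with mouse GPRC6A and Gq(G66D), 1:1, 12,500 cells/well on poly-D-lysine. Cells washed twice in HBSS/HEPES/BSA pH 7.4, then 1 h at 37 °C with compounds (up to 400 µM, 2% DMSO final) plus 500 µM L-ornithine in LiCl Ligand Buffer. IP1 read by HTRF; curves triplicate, ≥3 experiments; relative potency = IC50(reference)/IC50 × 100.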

[2] = target: T2, G-protein coupled receptor family C group 6 member A (Mus musculus) (UniProt Q8K4Z6); experiment: Relative antagonist potency at mouse GPRC6A receptor expressed in HEK293 cells assessed as L-ornithine-induced inositol monophosphate accumulation after 1 hr by FRET assay relative to 2-[methyl-(2-morpholino-2-oxo-ethyl)amino]-1-(2-phenyl-1H-indol-3-yl)ethanone
T2 sequence (whole entry): T1 sequence (Q8K4Z6 whole entry)

[3] = target: Muscarinic acetylcholine receptor M3 (Homo sapiens, UniProt P20309); experiment: Antagonist activity at human muscarinic M3 receptor expressed in HEK293 cells assessed as inhibition of carbachol-induced inositol monophosphate accumulation after 1 hr by FRET assay; type: functional, cell-based
Sequence of Muscarinic acetylcholine receptor M3 (P20309 whole entry): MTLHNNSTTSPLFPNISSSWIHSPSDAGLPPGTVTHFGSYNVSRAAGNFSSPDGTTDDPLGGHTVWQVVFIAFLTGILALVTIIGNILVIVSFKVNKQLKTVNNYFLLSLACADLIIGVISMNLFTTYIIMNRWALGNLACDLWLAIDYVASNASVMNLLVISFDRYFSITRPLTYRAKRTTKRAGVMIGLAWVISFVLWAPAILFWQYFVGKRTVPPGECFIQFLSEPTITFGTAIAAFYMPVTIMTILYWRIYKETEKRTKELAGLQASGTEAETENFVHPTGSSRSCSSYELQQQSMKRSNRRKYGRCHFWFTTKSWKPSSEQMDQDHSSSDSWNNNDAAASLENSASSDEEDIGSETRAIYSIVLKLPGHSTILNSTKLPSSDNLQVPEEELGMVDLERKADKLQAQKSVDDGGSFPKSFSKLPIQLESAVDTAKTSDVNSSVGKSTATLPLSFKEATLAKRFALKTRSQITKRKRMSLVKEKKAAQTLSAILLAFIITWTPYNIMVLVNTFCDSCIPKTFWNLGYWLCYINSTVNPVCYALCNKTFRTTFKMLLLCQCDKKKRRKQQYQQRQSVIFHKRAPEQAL
Method in brief: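 HEK-293T cells transfected with empty pCIneo to use their native human M3 receptors, 12,500/well, assayed 48 h later. After two HBSS/HEPES/BSA pH 7.4 washes, cells were stimulated 1 h at 37 °C with 1 mM carbachol plus compounds (2% DMSO final) in LiCl-containing Ligand Buffer. IP1 quantified by HTRF against standard; triplicate curves, at least three experiments.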

[4] = target: Metabotropic glutamate receptor 5 (Rattus norvegicus, UniProt P31424); experiment: Antagonist activity at rat mGluR5 expressed in CHO cells assessed as inhibition of L-glutamate-induced inositol monophosphate accumulation after 1 hr by FRET assay; type: functional, cell-based
Sequence of Metabotropic glutamate receptor 5 (P31424 whole entry): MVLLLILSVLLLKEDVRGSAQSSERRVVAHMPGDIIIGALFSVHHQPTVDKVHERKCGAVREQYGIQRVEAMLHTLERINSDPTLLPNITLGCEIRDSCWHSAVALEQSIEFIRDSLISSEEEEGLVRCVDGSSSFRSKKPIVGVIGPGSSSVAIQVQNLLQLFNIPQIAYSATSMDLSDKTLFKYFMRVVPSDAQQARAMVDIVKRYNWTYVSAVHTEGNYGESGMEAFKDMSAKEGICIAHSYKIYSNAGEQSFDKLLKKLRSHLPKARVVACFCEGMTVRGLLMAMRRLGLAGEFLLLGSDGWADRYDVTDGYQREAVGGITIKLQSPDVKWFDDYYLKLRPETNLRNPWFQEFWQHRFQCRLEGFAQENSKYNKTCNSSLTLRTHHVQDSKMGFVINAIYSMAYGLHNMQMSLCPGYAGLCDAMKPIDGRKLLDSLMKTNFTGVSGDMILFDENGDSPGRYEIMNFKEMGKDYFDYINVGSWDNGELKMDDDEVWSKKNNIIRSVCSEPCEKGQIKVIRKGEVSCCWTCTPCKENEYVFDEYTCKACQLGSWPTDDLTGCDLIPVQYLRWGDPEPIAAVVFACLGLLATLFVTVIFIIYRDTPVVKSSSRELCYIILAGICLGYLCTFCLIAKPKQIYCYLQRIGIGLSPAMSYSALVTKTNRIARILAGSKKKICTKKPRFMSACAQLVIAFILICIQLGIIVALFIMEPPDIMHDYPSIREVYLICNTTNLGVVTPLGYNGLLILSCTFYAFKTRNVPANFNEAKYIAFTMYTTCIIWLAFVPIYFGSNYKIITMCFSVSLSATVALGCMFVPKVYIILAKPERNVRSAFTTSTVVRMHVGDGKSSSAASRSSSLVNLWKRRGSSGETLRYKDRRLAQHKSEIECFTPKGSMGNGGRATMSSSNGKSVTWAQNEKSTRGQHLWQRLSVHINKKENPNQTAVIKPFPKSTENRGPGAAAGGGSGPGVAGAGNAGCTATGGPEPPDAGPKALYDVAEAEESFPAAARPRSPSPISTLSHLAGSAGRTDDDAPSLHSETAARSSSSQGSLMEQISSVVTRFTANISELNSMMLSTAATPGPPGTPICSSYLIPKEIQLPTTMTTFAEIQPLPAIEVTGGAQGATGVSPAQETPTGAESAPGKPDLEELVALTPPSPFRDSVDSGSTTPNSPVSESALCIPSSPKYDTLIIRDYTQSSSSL
Method in brief: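 CHO cells stably expressing rat mGluR5, kept in DMEM with 10% dialyzed FBS and 1% L-proline, 37 °C, 5% CO2. After two washes in HBSS/HEPES/BSA pH 7.4, cells were stimulated 1 h at 37 °C with 100 µM L-glutamate and compounds (2% DMSO final) in LiCl Ligand Buffer. IP1 accumulation by HTRF; triplicate curves, ≥3 experiments.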

[5] = target: T3, Extracellular calcium-sensing receptor (Rattus norvegicus, UniProt P48442); experiment: Antagonist activity at rat CaSR expressed in HEK293 cells assessed as inhibition of Ca2+-induced inositol monophosphate accumulation after 30 min by FRET assay
T3 sequence (P48442 whole entry): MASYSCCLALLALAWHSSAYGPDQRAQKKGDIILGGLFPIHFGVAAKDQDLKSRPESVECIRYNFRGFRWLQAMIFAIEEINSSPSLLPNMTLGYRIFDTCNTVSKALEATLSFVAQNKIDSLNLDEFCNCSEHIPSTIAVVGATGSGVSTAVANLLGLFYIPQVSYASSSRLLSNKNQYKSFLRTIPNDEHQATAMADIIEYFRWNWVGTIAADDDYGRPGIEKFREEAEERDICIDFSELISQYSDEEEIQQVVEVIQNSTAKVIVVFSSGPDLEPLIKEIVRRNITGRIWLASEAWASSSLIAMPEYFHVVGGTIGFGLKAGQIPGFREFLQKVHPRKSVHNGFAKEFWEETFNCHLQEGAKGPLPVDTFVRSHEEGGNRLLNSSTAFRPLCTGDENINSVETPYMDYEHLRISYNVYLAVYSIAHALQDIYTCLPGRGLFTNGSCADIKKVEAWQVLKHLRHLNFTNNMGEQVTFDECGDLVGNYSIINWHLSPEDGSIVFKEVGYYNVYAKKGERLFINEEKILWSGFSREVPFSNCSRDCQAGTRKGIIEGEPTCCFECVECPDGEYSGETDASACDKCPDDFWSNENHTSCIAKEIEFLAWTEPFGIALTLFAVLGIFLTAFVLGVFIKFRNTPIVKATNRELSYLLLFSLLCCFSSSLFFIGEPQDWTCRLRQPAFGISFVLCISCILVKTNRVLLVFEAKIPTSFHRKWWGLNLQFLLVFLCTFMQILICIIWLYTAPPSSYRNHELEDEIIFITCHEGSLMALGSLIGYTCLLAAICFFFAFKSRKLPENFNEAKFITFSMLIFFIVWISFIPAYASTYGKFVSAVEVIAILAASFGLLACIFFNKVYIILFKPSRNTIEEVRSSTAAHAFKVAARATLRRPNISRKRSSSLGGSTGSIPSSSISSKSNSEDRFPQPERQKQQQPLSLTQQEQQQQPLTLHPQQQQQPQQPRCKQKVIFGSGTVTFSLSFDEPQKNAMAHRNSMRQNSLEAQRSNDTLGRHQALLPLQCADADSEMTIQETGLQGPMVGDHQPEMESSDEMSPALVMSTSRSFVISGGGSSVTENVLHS

[6] = target: T4, 5-hydroxytryptamine receptor 2C (Homo sapiens, UniProt P28335); experiment: Antagonist activity at human 5HT2C receptor expressed in HEK293 cells assessed as inhibition of serotonin-induced inositol monophosphate accumulation after 1 hr by FRET assay; type: functional, cell-based
T4 sequence (P28335 whole entry): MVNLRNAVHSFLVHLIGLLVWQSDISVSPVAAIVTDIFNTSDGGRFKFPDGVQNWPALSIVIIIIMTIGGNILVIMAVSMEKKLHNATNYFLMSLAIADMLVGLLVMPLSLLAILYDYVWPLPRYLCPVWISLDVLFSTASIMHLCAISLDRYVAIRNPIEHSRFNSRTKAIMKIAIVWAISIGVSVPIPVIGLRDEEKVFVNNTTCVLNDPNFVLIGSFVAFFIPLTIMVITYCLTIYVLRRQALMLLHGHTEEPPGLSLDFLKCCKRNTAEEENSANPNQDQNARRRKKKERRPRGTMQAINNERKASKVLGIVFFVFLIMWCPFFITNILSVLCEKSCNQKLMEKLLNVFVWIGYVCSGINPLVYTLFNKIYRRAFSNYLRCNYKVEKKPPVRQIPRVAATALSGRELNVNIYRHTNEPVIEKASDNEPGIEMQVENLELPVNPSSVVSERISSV
Method in brief: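 HEK-293T cells transiently transfected with human 5-HT2C (0.25 µg DNA/well), seeded 12,500/well 48 h before assay. After two HBSS/HEPES/BSA pH 7.4 washes, compounds in 2% DMSO final with 1 µM serotonin in Ligand Buffer (1 mM CaCl2, 1 mM MgCl2, LiCl, pH 7.4) applied 1 h at 37 °C. Lysate IP1 measured by HTRF (665/615 nm ratio vs standard); pIC50 by nonlinear regression, triplicate, ≥3 experiments.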

Structure (SMILES) | IC50 [1] | Relative potency [2] | IC50 [3] | IC50 [4] | IC50 [5] | IC50 [6]
COc1ccc2[nH]c(-c3ccccc3)c(C(=O)CN(C)CC(=O)N3CCOCC3)c2c1 | 66.1 µM | 33 | – | – | – | –
CN(CC(=O)c1c(-c2ccccc2)[nH]c2ccc(F)cc12)CC(=O)N1CCOCC1 | 39.8 µM | 55 | – | – | – | –
O=C(CNCC(=O)N1CCOCC1)c1c(-c2ccccc2)[nH]c2ccccc12 | 256 µM | 9 | – | – | – | –
CN(CC(=O)c1c(-c2ccccc2)[nH]c2ccc(CC(=O)N(C)C)cc12)CC(=O)N1CCOCC1 | > 400 µM | < 6 | – | – | – | –
CN(CC(=O)c1c(-c2ccccc2)[nH]c2ccccc12)CC(=O)N1CCOCC1 | 21.9 µM | – | 27.5 µM | 224 µM | 316 µM | 214 µM
CN(CC(=O)c1c[nH]c2ccccc12)CC(=O)N1CCOCC1 | > 400 µM | < 6 | – | – | – | –
CN(CC(=O)c1c(-c2ccc(F)cc2)[nH]c2ccccc12)CC(=O)N1CCOCC1 | 21.3 µM | 103 | – | – | – | –
CN(CCc1c(-c2ccccc2)[nH]c2ccccc12)CC(=O)N1CCOCC1 | 132 µM | 17 | – | – | – | –
CN(CC(=O)c1c(CO)[nH]c2ccccc12)CC(=O)N1CCOCC1 | > 400 µM | < 6 | – | – | – | –

Now from value to molecule:

IC50 [1] | Relative potency [2] | IC50 [3] | IC50 [4] | IC50 [5] | IC50 [6] | Structure (SMILES)
> 400 µM | < 6 | – | – | – | – | CN(CC(=O)N1CCOCC1)CC(O)c1c(-c2ccccc2)[nH]c2ccccc12 (centres undefined)
248 µM | 9 | – | – | – | – | CN(CC(=O)c1c(-c2ccco2)[nH]c2ccccc12)CC(=O)N1CCOCC1
9.33 µM | – | 4.17 µM | 41.7 µM | 56.2 µM | 51.3 µM | COc1ccc(-c2[nH]c3ccccc3c2C(=O)CN(C)CC(=O)N2CCOCC2)cc1
6.17 µM | – | 58 µM | 269 µM | 347 µM | 269 µM | CN(CCN1CCOCC1)CC(=O)c1c(-c2ccccc2)[nH]c2ccccc12
> 400 µM | < 6 | – | – | – | – | CN(CC(=O)N1CCOCC1)C(=O)c1c(-c2ccccc2)[nH]c2ccccc12
57.3 µM | 38 | – | – | – | – | CN(CC(=O)c1c(-c2ccccc2)[nH]c2ccccc12)CC(=O)N1CCCC1
5.5 µM | – | 51.3 µM | 263 µM | 240 µM | 209 µM | O=C(CN1CCCC(C(=O)N2CCOCC2)C1)c1c(-c2ccccc2)[nH]c2ccccc12 (centres undefined)
